ChEMBL document CHEMBL5214907 (J Med Chem, 2021)

Biological target: Neuronal acetylcholine receptor; alpha9/alpha10 (Homo sapiens, UniProt Q9GZZ6+Q9UGM1)
Assay: Inhibition of human alpha9alpha10 nAChR expressed in xenopus oocytes assessed as inhibition of Ach- induced response at -70 mV holding potential and measured for 1 to 5 days in presence of Ach stimulation by voltage-clamp based electrophysiological method
Format: cell-based, Oocyte
How it was run: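 Two-electrode voltage clamp on Xenopus oocytes expressing human α9α10, recorded 1–5 d after injection. Held at −70 mV at room temperature in Ca²⁺-containing ND-96. A 1 s pulse of 100 µM ACh was given every 60 s and peptide was flowed on. IC50 with 95% CI from 3–5 separate oocytes.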

Sequence of Neuronal acetylcholine receptor; alpha9/alpha10 (Q9UGM1 whole entry): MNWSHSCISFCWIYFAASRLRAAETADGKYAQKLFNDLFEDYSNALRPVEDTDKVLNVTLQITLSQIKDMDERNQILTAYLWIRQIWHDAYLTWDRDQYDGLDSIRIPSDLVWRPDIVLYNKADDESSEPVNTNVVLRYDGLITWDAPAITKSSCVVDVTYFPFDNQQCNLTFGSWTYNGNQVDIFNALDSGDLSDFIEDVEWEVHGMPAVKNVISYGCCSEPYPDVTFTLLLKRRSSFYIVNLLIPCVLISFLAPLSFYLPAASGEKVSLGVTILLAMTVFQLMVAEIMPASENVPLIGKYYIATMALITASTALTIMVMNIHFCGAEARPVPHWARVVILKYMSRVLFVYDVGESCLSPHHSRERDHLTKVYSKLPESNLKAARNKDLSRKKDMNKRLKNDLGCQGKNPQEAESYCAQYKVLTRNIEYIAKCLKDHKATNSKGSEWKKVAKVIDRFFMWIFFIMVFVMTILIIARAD
Sequence of Neuronal acetylcholine receptor; alpha9/alpha10 (Q9GZZ6 whole entry): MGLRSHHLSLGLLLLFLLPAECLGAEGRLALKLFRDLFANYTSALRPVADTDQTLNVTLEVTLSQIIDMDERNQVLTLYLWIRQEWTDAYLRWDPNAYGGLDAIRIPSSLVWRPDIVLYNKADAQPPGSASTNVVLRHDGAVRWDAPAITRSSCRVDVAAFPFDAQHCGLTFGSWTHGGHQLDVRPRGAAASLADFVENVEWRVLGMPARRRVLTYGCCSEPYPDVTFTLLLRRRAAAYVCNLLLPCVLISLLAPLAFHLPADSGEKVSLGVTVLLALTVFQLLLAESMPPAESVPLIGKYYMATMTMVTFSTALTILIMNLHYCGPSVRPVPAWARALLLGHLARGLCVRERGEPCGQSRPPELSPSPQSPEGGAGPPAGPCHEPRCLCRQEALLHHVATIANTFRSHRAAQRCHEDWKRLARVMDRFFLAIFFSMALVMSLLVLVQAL

SMILES	IC50 [nM]
C[C@@H](O)[C@@H]1NC(=O)[C@@H]2CSSC[C@@H](C(=O)N[C@@H](Cc3ccc(O)cc3)C(=O)O)NC(=O)[C@H](CCC(N)=O)NC(=O)[C@H](Cc3ccc(O)c(I)c3)NC(=O)[C@H](CCCNC(=N)N)NC(=O)[C@H](CSSC[C@@H](NC(=O)CN)C(=O)N2)NC(=O)[C@H](CCCNC(N)=O)NC(=O)[C@@H]2CCCN2C(=O)[C@H](CC(=O)O)NC1=O	1.4
C[C@@H](O)[C@@H]1NC(=O)[C@H]2NC(=O)[C@H](NC(=O)CN)CSSC[C@H](NC(=O)[C@H](CCCNC(=N)N)NC(=O)[C@@H]3CCCN3C(=O)[C@H](CC(=O)O)NC1=O)C(=O)N[C@@H](CCCNC(=N)N)C(=O)N[C@@H](Cc1ccc(O)c(I)c1)C(=O)N[C@@H](CCCN)C(=O)N[C@H](C(=O)N[C@H](CC(=O)N[C@@H](CCC(=O)O)C(=O)O)Cc1ccc(O)cc1)CSSC2(C)C	0.4
C[C@@H](O)[C@@H]1NC(=O)[C@H]2NC(=O)[C@H](NC(=O)CN)CSSC[C@H](NC(=O)[C@H](CCCNC(=N)N)NC(=O)[C@@H]3CCCN3C(=O)[C@H](CC(=O)O)NC1=O)C(=O)N[C@@H](CCCNC(=N)N)C(=O)N[C@@H](Cc1ccc(O)c(I)c1)C(=O)N[C@@H](CCCN)C(=O)N[C@H](C(=O)N[C@H](CC(=O)N[C@H](CCCNC(=N)N)C(=O)O)Cc1ccc(O)cc1)CSSC2(C)C	4
C[C@@H](O)[C@@H]1NC(=O)[C@H]2NC(=O)[C@H](NC(=O)CN)CSSC[C@H](NC(=O)[C@H](CCCNC(=N)N)NC(=O)[C@@H]3CCCN3C(=O)[C@H](CC(=O)O)NC1=O)C(=O)N[C@@H](CCCNC(=N)N)C(=O)N[C@@H](Cc1ccc(O)c(I)c1)C(=O)N[C@@H](CCCN)C(=O)N[C@H](C(=O)N[C@H](CC(=O)N[C@@H](CCCCN)C(=O)O)Cc1ccc(O)cc1)CSSC2(C)C	0.36
C[C@@H](O)[C@@H]1NC(=O)[C@H]2NC(=O)[C@H](NC(=O)CN)CSSC[C@H](NC(=O)[C@H](CCCNC(=N)N)NC(=O)[C@@H]3CCCN3C(=O)[C@H](CC(=O)O)NC1=O)C(=O)N[C@@H](CCCNC(N)=O)C(=O)N[C@@H](Cc1ccc(O)c(I)c1)C(=O)N[C@@H](CCC(N)=O)C(=O)N[C@H](C(=O)N[C@@H](Cc1ccc(O)cc1)C(=O)O)CSSC2(C)C	1.3
